According to ChEMBL document CHEMBL4689842, “EUbOPEN Chemogenomics Library wave 1” (2021):

Tested on: U2OS
Assay: Multiplex assay against U2OS
Assay type: toxicity, cell-based
Details: human
Outline: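 Compound was added to live cells that had been stained at seeding with Hoechst33342, BioTracker Green Microtubule Cytoskeleton Dye, MitoTracker Red and Annexin V Alexa Fluor 680, and imaging followed on a CQ1 microscope at 37°C and 5% CO2. CellPathfinder machine-learning gating divided cells into Hoechst high-intensity objects or normal cells, normal cells into healthy, pyknosed or fragmented nuclei, and pyknosed cells into mitotic or apoptotic. Tubulin, mitochondrial-mass and membrane-permeability phenotypes are per cents of healthy-nucleus cells.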

[1] = 12 h, 1 µM, compound concentration 1 uM, replicate 1
[2] = 12 h, 1 µM, compound concentration 1 uM, replicate 2
[3] = 12 h, 10 µM, compound concentration 10 uM, replicate 1
[4] = 12 h, 10 µM, compound concentration 10 uM, replicate 2
[5] = 24 h, 1 µM, compound concentration 1 uM, replicate 1
[6] = 24 h, 1 µM, compound concentration 1 uM, replicate 2
[7] = 24 h, 10 µM, compound concentration 10 uM, replicate 1
[8] = 24 h, 10 µM, compound concentration 10 uM, replicate 2
[9] = 48 h, 1 µM, compound concentration 1 uM, replicate 1
[10] = 48 h, 1 µM, compound concentration 1 uM, replicate 2
[11] = 48 h, 10 µM, compound concentration 10 uM, replicate 1
[12] = 48 h, 10 µM, compound concentration 10 uM, replicate 2

How did the “Population Apoptotic (%)” value [1] turn out when `Cc1c[nH]c2nccc(Oc3c(F)cc(Nc4cc(Cl)nc(N)n4)cc3F)c12` [BAY-549] was run?
The value was 47%.

What about the “Population Fragmented Nuclei (%)” value [1] of the same compound?
The value was 15%.

What about the “Population Healthy Nuclei (%)” value [1] of the same compound?
Its value is 66%.

What about the “Population Hoechst High Intensity Objects (%)” value [1] of the same compound?
The value was 6%.

And the “Population Membrane Permeable-Phenotype (%)” value [1]?
Its value is 15%.

And the “Population Mitochondria Different-Phenotype (%)” value [1]?
The value was 12%.

And the “Population Mitotic Cells (%)” value [1]?
Its value is 52%.

And the “Population Normal (%)” value [1]?
The value was 93%.

And the “Population Pyknosed Nuclei (%)” value [1]?
Its value is 18%.

And the “Population Tubulin-Different-Phenotype (%)” value [1]?
The value was 21%.

What about the “Total Cell Count” value [1] of the same compound?
Its value is 200.

What about the “Population Apoptotic (%)” value [2] of the same compound?
Its value is 44%.

And the “Population Fragmented Nuclei (%)” value [2]?
Its value is 12%.

And the “Population Healthy Nuclei (%)” value [2]?
Its value is 73%.

What about the “Population Hoechst High Intensity Objects (%)” value [2] of the same compound?
The value was 5%.

And the “Population Membrane Permeable-Phenotype (%)” value [2]?
The value was 4%.

What about the “Population Mitochondria Different-Phenotype (%)” value [2] of the same compound?
Its value is 6%.

And the “Population Mitotic Cells (%)” value [2]?
The value was 55%.

What about the “Population Normal (%)” value [2] of the same compound?
Its value is 94%.

And the “Population Pyknosed Nuclei (%)” value [2]?
The value was 14%.

And the “Population Tubulin-Different-Phenotype (%)” value [2]?
Its value is 12%.

What about the “Total Cell Count” value [2] of the same compound?
Its value is 68.

What about the “Population Apoptotic (%)” value [3] of the same compound?
Its value is 48%.

And the “Population Fragmented Nuclei (%)” value [3]?
The value was 20%.

What about the “Population Healthy Nuclei (%)” value [3] of the same compound?
The value was 59%.

What about the “Population Hoechst High Intensity Objects (%)” value [3] of the same compound?
The value was 9%.

What about the “Population Membrane Permeable-Phenotype (%)” value [3] of the same compound?
Its value is 12%.

And the “Population Mitochondria Different-Phenotype (%)” value [3]?
The value was 19%.

What about the “Population Mitotic Cells (%)” value [3] of the same compound?
The value was 52%.

And the “Population Normal (%)” value [3]?
Its value is 90%.

What about the “Population Pyknosed Nuclei (%)” value [3] of the same compound?
The value was 20%.

And the “Population Tubulin-Different-Phenotype (%)” value [3]?
Its value is 16%.

And the “Total Cell Count” value [3]?
Its value is 136.

What about the “Population Apoptotic (%)” value [4] of the same compound?
Its value is 40%.

What about the “Population Fragmented Nuclei (%)” value [4] of the same compound?
The value was 17%.

What about the “Population Healthy Nuclei (%)” value [4] of the same compound?
Its value is 65%.

And the “Population Hoechst High Intensity Objects (%)” value [4]?
Its value is 6%.

What about the “Population Membrane Permeable-Phenotype (%)” value [4] of the same compound?
The value was 7%.

What about the “Population Mitochondria Different-Phenotype (%)” value [4] of the same compound?
The value was 10%.

What about the “Population Mitotic Cells (%)” value [4] of the same compound?
Its value is 60%.

And the “Population Normal (%)” value [4]?
Its value is 93%.

What about the “Population Pyknosed Nuclei (%)” value [4] of the same compound?
Its value is 17%.

What about the “Population Tubulin-Different-Phenotype (%)” value [4] of the same compound?
Its value is 10%.

What about the “Total Cell Count” value [4] of the same compound?
The value was 62.

And the “Population Apoptotic (%)” value [5]?
Its value is 37%.

What about the “Population Fragmented Nuclei (%)” value [5] of the same compound?
The value was 13%.

And the “Population Healthy Nuclei (%)” value [5]?
The value was 70%.

What about the “Population Hoechst High Intensity Objects (%)” value [5] of the same compound?
The value was 3%.

What about the “Population Membrane Permeable-Phenotype (%)” value [5] of the same compound?
The value was 9%.

What about the “Population Mitochondria Different-Phenotype (%)” value [5] of the same compound?
The value was 10%.

And the “Population Mitotic Cells (%)” value [5]?
The value was 62%.

What about the “Population Normal (%)” value [5] of the same compound?
Its value is 96%.

What about the “Population Pyknosed Nuclei (%)” value [5] of the same compound?
Its value is 16%.

What about the “Population Tubulin-Different-Phenotype (%)” value [5] of the same compound?
Its value is 18%.

What about the “Total Cell Count” value [5] of the same compound?
Its value is 226.

And the “Population Apoptotic (%)” value [6]?
The value was 46%.

What about the “Population Fragmented Nuclei (%)” value [6] of the same compound?
The value was 8%.

And the “Population Healthy Nuclei (%)” value [6]?
Its value is 71%.

And the “Population Membrane Permeable-Phenotype (%)” value [6]?
Its value is 5%.

What about the “Population Mitochondria Different-Phenotype (%)” value [6] of the same compound?
The value was 7%.

What about the “Population Mitotic Cells (%)” value [6] of the same compound?
Its value is 53%.

And the “Population Pyknosed Nuclei (%)” value [6]?
Its value is 20%.

What about the “Total Cell Count” value [6] of the same compound?
The value was 77.

And the “Population Apoptotic (%)” value [7]?
The value was 59%.

And the “Population Fragmented Nuclei (%)” value [7]?
Its value is 25%.

What about the “Population Healthy Nuclei (%)” value [7] of the same compound?
The value was 53%.

What about the “Population Hoechst High Intensity Objects (%)” value [7] of the same compound?
Its value is 8%.

What about the “Population Membrane Permeable-Phenotype (%)” value [7] of the same compound?
Its value is 12%.

What about the “Population Mitochondria Different-Phenotype (%)” value [7] of the same compound?
The value was 19%.

And the “Population Mitotic Cells (%)” value [7]?
The value was 40%.

What about the “Population Normal (%)” value [7] of the same compound?
Its value is 91%.

What about the “Population Pyknosed Nuclei (%)” value [7] of the same compound?
Its value is 21%.

And the “Population Tubulin-Different-Phenotype (%)” value [7]?
Its value is 16%.

What about the “Total Cell Count” value [7] of the same compound?
The value was 135.

What about the “Population Apoptotic (%)” value [8] of the same compound?
The value was 71%.

What about the “Population Fragmented Nuclei (%)” value [8] of the same compound?
The value was 12%.

And the “Population Healthy Nuclei (%)” value [8]?
The value was 62%.

What about the “Population Hoechst High Intensity Objects (%)” value [8] of the same compound?
The value was 5%.

And the “Population Membrane Permeable-Phenotype (%)” value [8]?
Its value is 11%.

And the “Population Mitochondria Different-Phenotype (%)” value [8]?
The value was 20%.

And the “Population Mitotic Cells (%)” value [8]?
The value was 28%.

And the “Population Normal (%)” value [8]?
The value was 94%.

And the “Population Pyknosed Nuclei (%)” value [8]?
Its value is 25%.

What about the “Population Tubulin-Different-Phenotype (%)” value [8] of the same compound?
Its value is 20%.

And the “Total Cell Count” value [8]?
Its value is 59.

What about the “Population Apoptotic (%)” value [9] of the same compound?
The value was 60%.

And the “Population Healthy Nuclei (%)” value [9]?
Its value is 64%.

What about the “Population Hoechst High Intensity Objects (%)” value [9] of the same compound?
The value was 2%.

What about the “Population Membrane Permeable-Phenotype (%)” value [9] of the same compound?
The value was 8%.

And the “Population Mitochondria Different-Phenotype (%)” value [9]?
The value was 13%.

And the “Population Mitotic Cells (%)” value [9]?
Its value is 39%.

And the “Population Normal (%)” value [9]?
The value was 97%.

What about the “Population Pyknosed Nuclei (%)” value [9] of the same compound?
Its value is 19%.

And the “Population Tubulin-Different-Phenotype (%)” value [9]?
Its value is 20%.

What about the “Total Cell Count” value [9] of the same compound?
The value was 302.

And the “Population Apoptotic (%)” value [10]?
Its value is 66%.

What about the “Population Fragmented Nuclei (%)” value [10] of the same compound?
Its value is 15%.

What about the “Population Healthy Nuclei (%)” value [10] of the same compound?
Its value is 73%.

And the “Population Hoechst High Intensity Objects (%)” value [10]?
The value was 0%.

And the “Population Membrane Permeable-Phenotype (%)” value [10]?
The value was 11%.

And the “Population Mitochondria Different-Phenotype (%)” value [10]?
Its value is 20%.

And the “Population Mitotic Cells (%)” value [10]?
Its value is 33%.

What about the “Population Normal (%)” value [10] of the same compound?
Its value is 99%.

And the “Population Pyknosed Nuclei (%)” value [10]?
The value was 11%.

And the “Population Tubulin-Different-Phenotype (%)” value [10]?
The value was 28%.

And the “Total Cell Count” value [10]?
The value was 106.

And the “Population Apoptotic (%)” value [11]?
The value was 60%.

What about the “Population Fragmented Nuclei (%)” value [11] of the same compound?
The value was 34%.

And the “Population Healthy Nuclei (%)” value [11]?
Its value is 41%.

And the “Population Hoechst High Intensity Objects (%)” value [11]?
Its value is 5%.

What about the “Population Membrane Permeable-Phenotype (%)” value [11] of the same compound?
The value was 17%.

And the “Population Mitochondria Different-Phenotype (%)” value [11]?
The value was 46%.

And the “Population Mitotic Cells (%)” value [11]?
The value was 40%.

What about the “Population Normal (%)” value [11] of the same compound?
The value was 94%.

And the “Population Pyknosed Nuclei (%)” value [11]?
The value was 24%.

What about the “Population Tubulin-Different-Phenotype (%)” value [11] of the same compound?
Its value is 19%.

What about the “Total Cell Count” value [11] of the same compound?
Its value is 132.

And the “Population Apoptotic (%)” value [12]?
The value was 76%.

What about the “Population Fragmented Nuclei (%)” value [12] of the same compound?
The value was 12%.

What about the “Population Healthy Nuclei (%)” value [12] of the same compound?
Its value is 63%.

What about the “Population Hoechst High Intensity Objects (%)” value [12] of the same compound?
The value was 8%.

What about the “Population Membrane Permeable-Phenotype (%)” value [12] of the same compound?
Its value is 25%.

And the “Population Mitochondria Different-Phenotype (%)” value [12]?
Its value is 51%.

What about the “Population Mitotic Cells (%)” value [12] of the same compound?
The value was 23%.

And the “Population Normal (%)” value [12]?
Its value is 91%.

And the “Population Pyknosed Nuclei (%)” value [12]?
The value was 23%.

And the “Population Tubulin-Different-Phenotype (%)” value [12]?
Its value is 28%.

And the “Total Cell Count” value [12]?
The value was 60.
